Source: ChEMBL document CHEMBL2046406 (J Med Chem, 2012)
Activity calls are given as the source filed them. The calls are words filed in the database; no cut-off is given here.

Experiments:
[1] = target: T1, Kappa-type opioid receptor (Homo sapiens, UniProt P41145); test: biochemical; format: cell-based, CHO
[2] = target: T2, Delta-type opioid receptor (Homo sapiens, UniProt P41143); test: Displacement of [3H]-naltrindole from human delta opioid receptor expressed in CHO cells at 10 uM after 3 hrs by scintillation counting; format: cell-based
Mu-type opioid receptor [3] = target: T3, Mu-type opioid receptor (Homo sapiens, UniProt P35372); test: biochemical; format: cell-based, CHO
[4] = target: T2, Delta-type opioid receptor; test: Displacement of [3H]-naltrindole from human delta opioid receptor expressed in CHO cells after 3 hrs by scintillation counting; format: cell-based
Method in brief: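 CHO membranes expressing human KOR or DOR incubated with radioligand and 12 compound concentrations in 1 mL 50 mM Tris-HCl, pH 7.5, at 25 °C. […] Nonspecific binding with 10 μM naloxone. Three experiments in triplicate.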

Homo sapiens [5] = species on record: Homo sapiens; test: Selectivity index, ratio of inhibition of human kappa opioid receptor to inhibition of human mu opioid receptor
Homo sapiens [6] = species on record: Homo sapiens; test: Selectivity index, ratio of inhibition of human delta opioid receptor to inhibition of human kappa opioid receptor
Mu-type opioid receptor [7] = target: T3, Mu-type opioid receptor; test: Agonist activity at human mu opioid receptor expressed in CHO cells assessed as stimulation of […]GTPgammaS binding after 60 mins by scintillation counting relative to control; format: functional, cell-based
Mu-type opioid receptor [8] = target: T3, Mu-type opioid receptor; test: Antagonist activity at human mu opioid receptor expressed in CHO cells assessed as inhibition of DAMGO-induced […]GTPgammaS binding after 60 mins by scintillation counting; format: functional, cell-based
Mu-type opioid receptor [9] = target: T3, Mu-type opioid receptor; test: Antagonist activity at human mu opioid receptor expressed in CHO cells assessed as inhibition of DAMGO-induced […]GTPgammaS binding after 60 mins by scintillation counting relative to control; format: functional, cell-based
[10] = target: T1, Kappa-type opioid receptor; test: Agonist activity at human kappa opioid receptor expressed in CHO cells assessed as stimulation of […]GTPgammaS binding after 60 mins by scintillation counting; format: functional, cell-based
[11] = target: T1, Kappa-type opioid receptor; test: Agonist activity at human kappa opioid receptor expressed in CHO cells assessed as stimulation of […]GTPgammaS binding after 60 mins by scintillation counting relative to control; format: functional, cell-based
Method in brief: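 Membranes from CHO cells stably expressing human KOR (15 μg protein per tube) or MOR (7.5 μg protein per tube). Nonspecific binding with 10 μM GTPγS. Filtration, then scintillation counting. Triplicate, at least three experiments.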

[12] = target: T1, Kappa-type opioid receptor; test: Antagonist activity at human kappa opioid receptor expressed in CHO cells assessed as inhibition of U50488-induced […]GTPgammaS binding after 60 mins by scintillation counting; format: functional, cell-based
Method in brief: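 κ antagonism: hKOR-CHO membranes incubated with compound plus 100 nM U50,488.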

Homo sapiens [13] = species on record: Homo sapiens; test: Selectivity index, ratio of inhibition of human delta opioid receptor to inhibition of human mu opioid receptor
Mu-type opioid receptor [14] = target: T3, Mu-type opioid receptor; test: Agonist activity at human mu opioid receptor expressed in CHO cells assessed as stimulation of […]GTPgammaS binding after 60 mins by scintillation counting; format: functional, cell-based

T1 sequence (P41145 whole entry): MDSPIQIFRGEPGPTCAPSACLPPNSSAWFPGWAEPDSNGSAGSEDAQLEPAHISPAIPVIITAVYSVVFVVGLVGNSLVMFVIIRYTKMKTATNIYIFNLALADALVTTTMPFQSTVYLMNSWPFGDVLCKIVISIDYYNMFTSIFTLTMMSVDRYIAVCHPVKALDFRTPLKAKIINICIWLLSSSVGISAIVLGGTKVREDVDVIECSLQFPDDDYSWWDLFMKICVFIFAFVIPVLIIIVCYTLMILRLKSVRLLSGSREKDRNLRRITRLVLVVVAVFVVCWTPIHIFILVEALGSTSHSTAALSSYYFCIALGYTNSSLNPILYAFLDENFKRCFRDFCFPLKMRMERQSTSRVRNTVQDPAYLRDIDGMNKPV
T3 sequence (P35372 whole entry): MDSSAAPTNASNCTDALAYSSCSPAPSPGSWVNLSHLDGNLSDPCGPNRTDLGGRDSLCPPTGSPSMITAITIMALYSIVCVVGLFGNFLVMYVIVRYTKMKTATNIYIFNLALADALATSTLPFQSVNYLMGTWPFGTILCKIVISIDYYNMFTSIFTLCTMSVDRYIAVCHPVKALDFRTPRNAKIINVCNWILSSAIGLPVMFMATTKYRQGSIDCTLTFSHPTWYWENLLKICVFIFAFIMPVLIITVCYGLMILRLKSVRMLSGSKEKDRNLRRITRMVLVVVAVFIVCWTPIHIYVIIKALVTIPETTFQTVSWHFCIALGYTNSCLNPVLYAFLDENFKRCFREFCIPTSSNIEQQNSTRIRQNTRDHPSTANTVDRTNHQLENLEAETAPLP
T2 sequence (P41143 whole entry): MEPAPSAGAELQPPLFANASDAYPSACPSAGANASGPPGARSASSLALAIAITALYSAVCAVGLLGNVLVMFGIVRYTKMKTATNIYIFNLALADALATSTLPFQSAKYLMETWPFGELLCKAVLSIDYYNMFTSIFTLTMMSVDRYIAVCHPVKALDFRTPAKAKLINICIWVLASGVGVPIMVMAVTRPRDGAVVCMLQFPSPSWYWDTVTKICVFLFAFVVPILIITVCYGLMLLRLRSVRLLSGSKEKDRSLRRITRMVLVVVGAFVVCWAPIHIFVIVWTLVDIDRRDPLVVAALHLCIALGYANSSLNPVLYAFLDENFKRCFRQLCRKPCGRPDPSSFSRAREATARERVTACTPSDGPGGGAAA

| Structure (SMILES) | Ki [1] [nM] | inhibition [2] [%] | Ki (Mu-type opioid receptor [3]) [nM] | Ki [4] [nM] | Selectivity ratio (Homo sapiens [5]) | Selectivity ratio (Homo sapiens [6]) | Emax (Mu-type opioid receptor [7]) [%] | IC50 (Mu-type opioid receptor [8]; read-out: IC50) [nM] | Imax (Mu-type opioid receptor [9]) | EC50 [10] [nM] | Emax [11] [%] | Activity [12] | Selectivity ratio (Homo sapiens [13]) | EC50 (Mu-type opioid receptor [14]) [nM] | IC50 (Mu-type opioid receptor [8]; cho) |
| --- | --- | --- | --- | --- | --- | --- | --- | --- | --- | --- | --- | --- | --- | --- | --- |
| COc1cccc(CNc2ccc3c4c2O[C@H]2[C@@H](O)C=C[C@H]5[C@@H](C3)N(C)CC[C@@]452)c1 | 500 | 33 |  |  |  |  |  |  |  |  |  |  |  |  |  |
| Oc1ccc(CNc2ccc3c(c2)[C@@]24CCCC[C@H]2[C@@H](C3)N(CC2CC2)CC4)cc1 | 0.27 |  | 0.28 | 13 | 44 | 44 | 19 | 7.6 | 80% | 1.8 | 100 | inactive |  |  |  |
| Oc1ccc(CNc2ccc3c(c2)[C@@]24CCCC[C@H]2[C@@H](C3)N(CC2CCC2)CC4)cc1 | 2.3 |  | 0.35 | 120 | 340 |  | 38 | 75 | 56% | 38 | 130 | inactive | 7 | 3.6 |  |
| COc1ccccc1CNc1ccc2c(c1)[C@@]13CCCC[C@H]1[C@@H](C2)N(CC1CC1)CC3 | 1.3 |  | 1.2 | 160 | 130 | 130 |  |  |  |  |  |  |  |  |  |
| COc1cccc(CN(C)c2ccc3c(c2)[C@@]24CCCC[C@H]2[C@@H](C3)N(CC2CCC2)CC4)c1 | 25 |  | 13 | 350 | 27 |  |  |  |  |  |  |  | 2 |  |  |
| COc1ccc(CNc2ccc3c(c2)[C@@]24CCCC[C@H]2[C@@H](C3)N(CC2CCC2)CC4)cc1 | 4.5 |  | 0.86 | 260 | 300 |  | 34 | 150 | 55% | 50 | 120 | inactive | 5 | 7.8 |  |
| COc1cccc(CNc2ccc3c(c2)[C@@]24CCCC[C@H]2[C@@H](C3)N(CC2CCC2)CC4)c1 | 3.5 |  | 0.69 | 150 | 220 |  | 39 | 80 | 66% | 39 | 120 | inactive | 5 | 3.8 |  |
| c1cc2c(cc1CNc1ccc3c(c1)[C@@]14CCCC[C@H]1[C@@H](C3)N(CC1CCC1)CC4)OCO2 | 1.1 |  | 0.34 | 53 | 160 |  | 39 | 94 | 60% | 27 | 130 | inactive | 3 | 3.6 |  |
| COc1ccccc1CNc1ccc2c(c1)[C@@]13CCCC[C@H]1[C@@H](C2)N(CC1CCC1)CC3 | 2.2 |  | 2.7 | 61 | 28 | 28 |  |  |  |  |  |  |  |  |  |
| C[C@@H](NC(=O)[C@@H](N)Cc1ccc(O)cc1)C(=O)NCC(=O)N(C)[C@@H](Cc1ccccc1)C(=O)NCCO |  |  |  |  |  |  |  |  | inactive |  |  |  |  |  |  |
| CN(Cc1ccc(Cl)cc1)c1ccc2c(c1)[C@@]13CCCC[C@H]1[C@@H](C2)N(CC1CCC1)CC3 | 27 |  | 26 | 730 | 28 | 28 |  |  |  |  |  |  |  |  |  |
| c1cc2c(cc1CNc1ccc3c(c1)[C@@]14CCCC[C@H]1[C@@H](C3)N(CC1CC1)CC4)OCO2 | 0.53 |  | 0.17 | 20 | 120 |  | 18 | 0.21 | 72% | 0.077 | 120 | inactive | 3 |  |  |
| COc1ccc(CNc2ccc3c(c2)[C@@]24CCCC[C@H]2[C@@H](C3)N(CC2CC2)CC4)cc1 |  |  |  |  | 65 |  | 30 | 10 | 67% | 5.3 | 130 | inactive | 2 | 6.8 |  |
| COc1ccc(CN(C)c2ccc3c(c2)[C@@]24CCCC[C@H]2[C@@H](C3)N(CC2CCC2)CC4)cc1 | 8.5 |  | 9.5 | 290 | 34 | 34 |  |  |  |  |  |  |  |  |  |
| CN(Cc1ccc(O)cc1)c1ccc2c(c1)[C@@]13CCCC[C@H]1[C@@H](C2)N(CC1CCC1)CC3 | 4.1 |  | 3.2 | 530 | 170 | 170 |  |  |  |  |  |  |  |  |  |
| COc1ccc2c3c1O[C@H]1C(=O)CC[C@H]4[C@@H](C2)N(C)CC[C@]314 |  | 37 |  |  |  |  |  |  |  |  |  |  |  |  |  |
| CN1CC[C@]23c4c5ccc(NCc6ccccc6O)c4O[C@H]2[C@@H](O)C=C[C@H]3[C@H]1C5 | 370 | 27 |  |  |  |  |  |  |  |  |  |  |  |  |  |
| CN1CC[C@]23c4c5ccc(NCc6ccc(O)cc6)c4O[C@H]2[C@@H](O)C=C[C@H]3[C@H]1C5 | 560 | 19 | 44 |  | 230 |  |  |  |  |  |  |  | 13 |  |  |
| c1ccc(CNc2ccc3c(c2)[C@@]24CCCC[C@H]2[C@@H](C3)N(CC2CCC2)CC4)cc1 |  |  |  |  | 76 |  |  |  |  |  |  |  | 2 |  |  |
| COc1ccccc1CNc1ccc2c3c1O[C@H]1[C@@H](O)C=C[C@H]4[C@@H](C2)N(C)CC[C@@]341 | 220 | 22 |  |  |  |  |  |  | inactive |  |  |  |  |  | Not Active |
| CN(Cc1cccc(O)c1)c1ccc2c(c1)[C@@]13CCCC[C@H]1[C@@H](C2)N(CC1CCC1)CC3 | 23 |  | 17 | 170 | 10 | 10 |  |  |  |  |  |  |  |  |  |
| COc1cccc(CNc2ccc3c(c2)[C@@]24CCCC[C@H]2[C@@H](C3)N(CC2CC2)CC4)c1 | 1.5 |  | 0.51 | 110 | 220 |  | 23 | 2 | 77% | 0.43 | 130 | inactive | 3 |  |  |
| Oc1cccc(CNc2ccc3c(c2)[C@@]24CCCC[C@H]2[C@@H](C3)N(CC2CCC2)CC4)c1 | 1.9 |  | 0.32 | 230 | 720 |  | 30 | 4.8 | 74% |  |  |  | 6 |  |  |
| COc1ccccc1CN(C)c1ccc2c(c1)[C@@]13CCCC[C@H]1[C@@H](C2)N(CC1CCC1)CC3 | 19 |  | 14 | 190 | 14 | 14 |  |  |  |  |  |  |  |  |  |
| Oc1ccccc1CNc1ccc2c(c1)[C@@]13CCCC[C@H]1[C@@H](C2)N(CC1CCC1)CC3 | 1.7 |  | 1.7 | 110 | 65 | 65 | 49 | 810 | 32% | 47 | 130 | inactive |  | 38 |  |
| c1ccc(CNc2ccc3c(c2)[C@@]24CCCC[C@H]2[C@@H](C3)N(CC2CC2)CC4)cc1 |  |  |  |  | 112 | 112 |  |  |  |  |  |  |  |  |  |
| O=[N+]([O-])c1cccc(CNc2ccc3c(c2)[C@@]24CCCC[C@H]2[C@@H](C3)N(CC2CCC2)CC4)c1 | 1.1 |  | 0.43 | 150 | 350 |  | 70 | 6.8 | 49% | 0.79 | 140 | inactive | 3 | 1.1 |  |
| Clc1ccc(CNc2ccc3c(c2)[C@@]24CCCC[C@H]2[C@@H](C3)N(CC2CCC2)CC4)cc1 | 4.5 |  | 1.7 | 100 | 59 |  |  |  |  |  |  |  | 3 |  |  |
| CN1CC[C@]23CCCC[C@H]2[C@H]1Cc1ccc(NCc2cccc(O)c2)cc13 | 10 |  | 0.42 | 720 |  |  |  |  |  | 230 | 140 | inactive |  | 6.5 | Not Active |
| Oc1cccc(CNc2ccc3c(c2)[C@@]24CCCC[C@H]2[C@@H](C3)N(CC2CC2)CC4)c1 | 0.36 |  | 0.16 | 41 | 260 |  | 27 | 3.5 | 79% | 3.9 | 98 | inactive | 2 |  |  |
